Laboratory results published in ChEMBL document CHEMBL2203049, “Novel retinoic acid 4-hydroxylase (CYP26) inhibitors based on a 3-(1H-imidazol- and triazol-1-yl)-2,2-dimethyl-3-(4-(phenylamino)phenyl)propyl scaffold” (Bioorg Med Chem, 2012).
pIC50: −log10 of the molar value. Each block holds one compound with its values, some of them ahead of it.

What was measured:
[1] = biological target: T1, Cytochrome P450 26A1 (Homo sapiens, UniProt O43174); assay: Inhibition of CYP26A1 in human MCF7 cell microsomes using [3H]ATRA as substrate after 1 hr by scintillation counter analysis; design: species or system Microsome
T1 sequence (O43174 whole entry): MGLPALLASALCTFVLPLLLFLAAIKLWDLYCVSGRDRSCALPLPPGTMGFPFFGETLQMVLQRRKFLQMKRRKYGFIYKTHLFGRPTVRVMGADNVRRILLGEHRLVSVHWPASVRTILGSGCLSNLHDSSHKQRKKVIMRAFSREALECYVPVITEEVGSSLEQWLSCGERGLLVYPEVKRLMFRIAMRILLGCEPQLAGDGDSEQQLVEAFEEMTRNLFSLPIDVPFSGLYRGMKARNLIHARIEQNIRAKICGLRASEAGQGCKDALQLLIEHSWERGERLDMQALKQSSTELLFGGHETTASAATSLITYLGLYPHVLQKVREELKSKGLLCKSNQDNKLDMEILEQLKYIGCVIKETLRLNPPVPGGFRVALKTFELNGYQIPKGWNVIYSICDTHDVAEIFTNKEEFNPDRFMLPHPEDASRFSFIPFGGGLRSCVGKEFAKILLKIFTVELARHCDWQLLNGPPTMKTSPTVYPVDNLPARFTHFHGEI
Method in brief: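 MCF-7 cells (RPMI 1640, 10% FCS, 2 mM L-glutamine, 37 °C, 5% CO₂) pretreated 24 h with 1 µM RA to induce CYP26; microsomes by differential centrifugation, activity normalised by cytochrome c reductase. 50 µg microsomal protein, 2 mM NADPH, 10 nM ATRA plus 0.1 µCi ³H-ATRA, pH 7.4 Tris/KCl/MgCl₂/BSA, inhibitor 1–1000 nM, 1 h 37 °C; acetonitrile quench, C18 HPLC, flow scintillation; inhibition from metabolite peak area fraction versus no-inhibitor control.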

[2] = biological target: CYP2D6 (Homo sapiens, UniProt P10635); assay: Inhibition of CYP2D6 in human liver microsomes at 0.4 uM; type: ADME, Microsome
[3] = biological target: CYP2C9 (Homo sapiens, UniProt P11712); assay: Inhibition of CYP2C9 in human liver microsomes at 0.4 uM; type: ADME, Microsome
[4] = biological target: CYP2C19 (Homo sapiens, UniProt P33261); assay: Inhibition of CYP2C19 in human liver microsomes at 0.4 uM; type: ADME, Microsome
[5] = biological target: CYP3A4 (Homo sapiens, UniProt P08684); assay: Inhibition of CYP3A4 in human liver microsomes at 0.4 uM; type: ADME, Microsome
[6] = biological target: T2, CYP1A2 (Homo sapiens, UniProt P05177); assay: Inhibition of CYP1A2 in human liver microsomes at 0.4 uM; type: ADME, Microsome
T2 sequence (P05177 whole entry): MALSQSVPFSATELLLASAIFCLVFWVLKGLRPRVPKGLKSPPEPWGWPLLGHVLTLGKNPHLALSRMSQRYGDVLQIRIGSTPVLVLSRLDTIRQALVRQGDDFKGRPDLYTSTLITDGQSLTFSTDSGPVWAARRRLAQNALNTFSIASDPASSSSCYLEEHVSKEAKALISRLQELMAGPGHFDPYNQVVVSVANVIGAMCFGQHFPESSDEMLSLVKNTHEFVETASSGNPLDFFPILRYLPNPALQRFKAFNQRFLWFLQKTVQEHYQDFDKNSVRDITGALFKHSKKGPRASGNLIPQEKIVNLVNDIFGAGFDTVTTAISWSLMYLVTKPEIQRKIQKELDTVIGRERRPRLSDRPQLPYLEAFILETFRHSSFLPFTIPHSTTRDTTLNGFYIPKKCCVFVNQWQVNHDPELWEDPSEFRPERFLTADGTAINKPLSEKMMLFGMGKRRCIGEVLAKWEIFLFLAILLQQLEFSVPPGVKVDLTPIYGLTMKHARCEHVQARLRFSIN

[7] = Selectivity ratio of IC50 for CYP3A4 in human liver microsomes to IC50 for CYP26A1 in human MCF7 cell microsomes
[8] = Selectivity ratio of IC50 for CYP2D6 in human liver microsomes to IC50 for CYP26A1 in human MCF7 cell microsomes
[9] = Selectivity ratio of IC50 for CYP2C9 in human liver microsomes to IC50 for CYP26A1 in human MCF7 cell microsomes
[10] = Selectivity ratio of IC50 for CYP1A2 in human liver microsomes to IC50 for CYP26A1 in human MCF7 cell microsomes
[11] = biological target: Cytochrome P450 2D6 (Homo sapiens, UniProt P10635); assay: Inhibition of CYP2D6 in human liver microsomes; type: ADME, Microsome
[12] = biological target: Cytochrome P450 2C19 (Homo sapiens, UniProt P33261); assay: Inhibition of CYP2C19 in human liver microsomes; type: ADME, Microsome
[13] = biological target: Cytochrome P450 2C9 (Homo sapiens, UniProt P11712); assay: Inhibition of CYP2C9 in human liver microsomes; type: ADME, Microsome
[14] = biological target: T3, Cytochrome P450 1A2 (Homo sapiens, UniProt P05177); assay: Inhibition of CYP1A2 in human liver microsomes; type: ADME, Microsome
T3 sequence (P05177 whole entry): T2 sequence (P05177 whole entry)

[15] = biological target: Cytochrome P450 3A4 (Homo sapiens, UniProt P08684); assay: Inhibition of CYP3A4 in human liver microsomes; type: ADME, Microsome
Cytochrome P450 3A4, sequence (P08684 whole entry): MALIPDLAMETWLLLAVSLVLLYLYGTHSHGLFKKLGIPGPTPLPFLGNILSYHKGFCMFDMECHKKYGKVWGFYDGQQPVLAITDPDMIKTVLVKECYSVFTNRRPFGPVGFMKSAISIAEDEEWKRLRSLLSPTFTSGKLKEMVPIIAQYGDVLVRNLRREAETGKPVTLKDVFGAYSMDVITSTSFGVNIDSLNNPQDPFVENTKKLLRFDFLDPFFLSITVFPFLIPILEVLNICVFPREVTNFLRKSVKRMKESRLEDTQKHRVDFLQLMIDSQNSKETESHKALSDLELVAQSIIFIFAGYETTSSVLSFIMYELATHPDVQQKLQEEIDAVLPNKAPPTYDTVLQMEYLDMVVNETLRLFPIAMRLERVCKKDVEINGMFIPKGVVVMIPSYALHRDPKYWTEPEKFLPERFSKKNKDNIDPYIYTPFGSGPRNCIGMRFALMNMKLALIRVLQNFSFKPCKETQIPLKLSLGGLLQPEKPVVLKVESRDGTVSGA

CYP2D6, sequence (P10635 whole entry): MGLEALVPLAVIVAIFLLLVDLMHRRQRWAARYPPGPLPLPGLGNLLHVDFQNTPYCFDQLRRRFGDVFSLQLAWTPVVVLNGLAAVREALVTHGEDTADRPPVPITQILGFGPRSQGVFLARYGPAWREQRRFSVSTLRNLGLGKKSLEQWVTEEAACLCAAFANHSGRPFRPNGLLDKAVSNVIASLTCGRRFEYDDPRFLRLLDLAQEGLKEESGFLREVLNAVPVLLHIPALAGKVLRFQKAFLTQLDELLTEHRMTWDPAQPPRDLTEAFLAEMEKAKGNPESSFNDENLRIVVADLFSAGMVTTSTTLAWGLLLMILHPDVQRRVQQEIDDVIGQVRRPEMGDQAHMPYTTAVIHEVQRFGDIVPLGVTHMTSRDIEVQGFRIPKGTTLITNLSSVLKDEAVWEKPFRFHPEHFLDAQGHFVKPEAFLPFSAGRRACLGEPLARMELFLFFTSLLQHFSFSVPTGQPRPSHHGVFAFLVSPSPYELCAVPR
CYP2C9, sequence (P11712 whole entry): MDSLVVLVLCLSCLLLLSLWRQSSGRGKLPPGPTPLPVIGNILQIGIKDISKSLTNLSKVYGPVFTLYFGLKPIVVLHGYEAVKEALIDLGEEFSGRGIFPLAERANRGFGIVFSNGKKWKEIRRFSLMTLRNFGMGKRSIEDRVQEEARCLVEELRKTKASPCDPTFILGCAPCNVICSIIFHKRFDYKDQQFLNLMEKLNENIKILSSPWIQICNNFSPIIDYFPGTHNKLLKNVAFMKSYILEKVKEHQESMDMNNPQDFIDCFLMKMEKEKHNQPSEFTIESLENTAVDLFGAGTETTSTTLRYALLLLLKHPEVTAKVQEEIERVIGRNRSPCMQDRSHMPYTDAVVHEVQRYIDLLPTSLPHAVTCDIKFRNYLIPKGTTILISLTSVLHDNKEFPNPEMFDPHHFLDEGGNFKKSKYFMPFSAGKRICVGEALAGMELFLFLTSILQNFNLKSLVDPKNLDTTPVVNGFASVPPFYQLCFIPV
CYP2C19, sequence (P33261 whole entry): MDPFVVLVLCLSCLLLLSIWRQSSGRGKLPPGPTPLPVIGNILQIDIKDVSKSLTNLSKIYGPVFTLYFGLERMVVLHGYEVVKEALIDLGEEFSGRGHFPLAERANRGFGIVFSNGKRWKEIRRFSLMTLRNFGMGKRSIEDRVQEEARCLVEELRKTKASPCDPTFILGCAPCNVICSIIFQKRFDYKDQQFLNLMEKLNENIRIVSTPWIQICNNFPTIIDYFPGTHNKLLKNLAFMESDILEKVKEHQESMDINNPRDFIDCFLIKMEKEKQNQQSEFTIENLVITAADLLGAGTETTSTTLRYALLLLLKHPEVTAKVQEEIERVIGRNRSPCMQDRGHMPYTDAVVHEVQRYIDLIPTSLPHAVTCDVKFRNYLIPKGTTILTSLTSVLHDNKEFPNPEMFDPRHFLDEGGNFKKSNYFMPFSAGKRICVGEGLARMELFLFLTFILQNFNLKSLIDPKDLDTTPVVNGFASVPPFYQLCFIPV
CYP3A4, sequence (P08684 whole entry): as the sequence (P08684 whole entry) above
Cytochrome P450 2D6, sequence (P10635 whole entry): as the sequence (P10635 whole entry) above
Cytochrome P450 2C9, sequence (P11712 whole entry): as the sequence (P11712 whole entry) above
Cytochrome P450 2C19, sequence (P33261 whole entry): as the sequence (P33261 whole entry) above

pIC50 [1]: 6.00
Structure (SMILES): CNC(=O)C(C)(C)C(c1ccc(Nc2ccccc2)cc1)n1cncn1 (stereo not drawn)

pIC50 [1]: 7.07
Structure (SMILES): CC(C)(C(=O)O)C(c1ccc(Nc2ccc(C(=O)O)cc2)cc1)n1cncn1 (stereo not drawn)

pIC50 [1]: 6.00
Structure (SMILES): CNC(=O)C(C)(C)C(c1ccc(Nc2ccc(Cl)cc2)cc1)n1ccnc1 (stereo not drawn)

pIC50 [1]: 6.60
Structure (SMILES): CCNC(=O)C(C)(C)C(c1ccc(Nc2ccccc2)cc1)n1ccnc1 (stereo not drawn)

pIC50 [1]: 7.02
Structure (SMILES): COC(=O)C(C)(C)C(c1ccc(Nc2ccc(C(C)=O)cc2)cc1)n1cncn1 (stereo not drawn)

pIC50 [1]: 6.70
Structure (SMILES): CNC(=O)C(C)(C)C(c1ccc(Nc2ccccc2)cc1)n1ccnc1 (stereo not drawn)

pIC50 [1]: < 6.00
Structure (SMILES): CC(C)(C(=O)O)C(c1ccc(Nc2ccccc2)cc1)n1ccnc1 (stereo not drawn)

inhibition at 0.4 µM [2]: 27%
inhibition at 0.4 µM [3]: 3%
inhibition at 0.4 µM [4]: 17%
inhibition at 0.4 µM [5]: 83%
inhibition at 0.4 µM [6]: 6%
Structure (SMILES): C[C@H]([C@@H](c1ccc(Nc2nc3ccccc3s2)cc1)n1cncn1)N(C)C

pIC50 [11]: 5.89
pIC50 [12]: 5.38
pIC50 [13]: 5.04
pIC50 [14]: 5.07
pIC50 [15]: 6.70
inhibition at 0.4 µM [2]: 13%
inhibition at 0.4 µM [3]: 19%
inhibition at 0.4 µM [4]: 19%
inhibition at 0.4 µM [5]: 47%
inhibition at 0.4 µM [6]: 10%
pIC50 [1]: 7.89
Structure (SMILES): COC(=O)C(C)(C)C(c1ccc(Nc2ccccc2)cc1)n1cncn1 (stereo not drawn)
Ratio IC50 [7]: 15
Ratio IC50 [8]: >100
Ratio IC50 [9]: >100
Ratio IC50 [10]: >100

pIC50 [1]: < 6.00
Structure (SMILES): CNC(=O)C(C)(C)C(c1ccc(Nc2ccc(OC)cc2)cc1)n1ccnc1 (stereo not drawn)
